# Source: PubChem BioAssay
# Most compounds without a hit are left out; they make up all but 4% or so of the library.
# FAK blocker: FAK kinase inhibitors, primary screen, biochemical. Focal adhesion kinase 1 (Homo sapiens), Q05397. biochemical FAK kinase activity assay. inhibition, %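 (tested at 7 µM)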. actives 0.84% (n = 97,000); in the data active means inhibition above about 19%;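 further: 0% = DMSO and 100% = reference compound high control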
# Target sequence (Q05397 whole entry, looked up): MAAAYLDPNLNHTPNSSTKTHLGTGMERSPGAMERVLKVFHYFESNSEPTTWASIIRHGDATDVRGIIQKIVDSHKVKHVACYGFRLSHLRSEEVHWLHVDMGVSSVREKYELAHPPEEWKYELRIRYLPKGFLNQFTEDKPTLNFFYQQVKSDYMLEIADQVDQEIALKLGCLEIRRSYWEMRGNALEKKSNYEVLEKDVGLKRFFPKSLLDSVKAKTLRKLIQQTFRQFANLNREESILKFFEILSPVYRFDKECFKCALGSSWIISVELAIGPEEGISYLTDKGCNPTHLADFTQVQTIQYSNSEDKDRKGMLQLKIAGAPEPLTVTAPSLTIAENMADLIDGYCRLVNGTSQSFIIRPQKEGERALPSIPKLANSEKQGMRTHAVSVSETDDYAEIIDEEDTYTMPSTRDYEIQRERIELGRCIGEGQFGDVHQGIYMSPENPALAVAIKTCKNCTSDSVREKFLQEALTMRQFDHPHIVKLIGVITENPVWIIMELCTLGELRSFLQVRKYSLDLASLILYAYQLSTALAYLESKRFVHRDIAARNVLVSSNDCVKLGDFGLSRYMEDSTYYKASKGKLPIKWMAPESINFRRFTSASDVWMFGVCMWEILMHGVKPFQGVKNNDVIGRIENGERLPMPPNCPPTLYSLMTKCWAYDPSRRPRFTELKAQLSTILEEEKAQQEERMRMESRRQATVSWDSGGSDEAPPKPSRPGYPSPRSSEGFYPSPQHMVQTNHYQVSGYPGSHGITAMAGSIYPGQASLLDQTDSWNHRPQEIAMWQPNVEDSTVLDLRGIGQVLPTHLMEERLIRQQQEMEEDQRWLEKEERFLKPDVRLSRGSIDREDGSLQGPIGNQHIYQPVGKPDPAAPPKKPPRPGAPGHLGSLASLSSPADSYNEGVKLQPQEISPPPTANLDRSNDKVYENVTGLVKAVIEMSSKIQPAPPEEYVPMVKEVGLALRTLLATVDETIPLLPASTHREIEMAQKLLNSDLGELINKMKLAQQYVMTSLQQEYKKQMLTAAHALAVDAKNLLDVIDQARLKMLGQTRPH
# ERa coact pot: enhancers of ERα–SRC-1 coactivator binding, primary screen, biochemical, TR-FRET, ERα LBD, low estradiol; TR-FRET ERalpha-LBD/SRC-Cy5 coactivator binding, 2 h; 100 = basal binding, no effect; actives 1.3% (n = 86,000); coactivator binding (% of control), % at 25.6 µM; Estrogen receptor (Homo sapiens), P03372; in the data active means activity above about 200%;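 further: binding measured in presence of low estradiol as agonist stimulus; 0% = peptide alone without receptor and 100% = receptor with peptide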
# ERa coact inh: ERα–SRC-1 coactivator interaction inhibitors, primary screen, biochemical, TR-FRET, ERα LBD, estradiol-bound | TR-FRET ER-alpha LBD / SRC-1 peptide | inhibition, % at 25.6 µM | actives 1.7% (n = 86,000); in the data active means inhibition above about 50%;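 further: 0% = receptor plus peptide control and 100% = peptide only without receptor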
# Rev-RRE block: HIV-1 Rev-RRE binding inhibitors, primary screen, biochemical, FRET, protein-RNA interaction; Rev peptide-RRE RNA binding; P05866; actives 0.79% (n = 97,000); inhibition, % at 8 µM; AID 704, 2007;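 active means inhibition above the screen-wide mean plus 3 SD, cut at about 35% in these data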;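 further: 0% = median DMSO wells and 100% = median Neomycin B control wells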
#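 Assay system: Labelled RRE RNA duplex and labelled Rev peptide | Times: 5 min preincubation and 15 min binding, 25 °C | Detection: FRET, ex 480 nm, em 540 and 671 nm | Evaluation: % inhibition of FRET ratio versus controls | Benchmarks: DMSO wells as 0% and neomycin B wells as 100% inhibition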
# ERb coact inh: inhibitors of ERβ-SRC1 coactivator interaction, primary screen, biochemical, TR-FRET, ERβ LBD, SRC-1 peptide | Estrogen receptor beta (Homo sapiens), Q92731 | TR-FRET ER-beta LBD / SRC1-Cy5 peptide binding; receptor agonist-loaded with 1 µM estradiol | inhibition, % at 25.6 µM | actives 1.3% (n = 86,000);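 active means compounds whose percent inhibition of the receptor-coactivator binding signal exceeds about 50% in the single-dose screen, limit read from the data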;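 further: 0% = receptor plus peptide wells without compound and 100% = peptide-only wells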
# Smad3 inh: Smad3/FoxH1 peptide binding inhibitors, primary screen, biochemical, TR-FRET | Mothers against decapentaplegic homolog 3 (Homo sapiens), P84022 | TR-FRET Smad3/Dy647-FoxH1 peptide binding, europium anti-His | AID 630, 2007 | inhibition, % at 25 µM | actives 0.29% (n = 88,000);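 active means compounds that reduce the energy-transfer binding signal between the protein and its labelled peptide by more than half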;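 further: 0% = Smad3 plus labelled peptide maximal FRET and 100% = peptide-only background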
# The depositor's hits bear a star; · = not tested or not shown; [ ] = remark or other dose.
SMILES,FAK blocker,ERa coact pot,ERa coact inh,Rev-RRE block,ERb coact inh,Smad3 inh
CCCN1C(=O)/C(=C/c2c(NCCCOC(C)C)nc3c(C)cccn3c2=O)SC1=S,-2.4,98.8,-10.8,93.7*[fluorescence artefact?],-8.9,0.1
OCCCNC(=S)Nc1ccc2nc(-c3ccccn3)c(-c3ccccn3)nc2c1,4.5,·,·,36.1*,·,·
Cc1ccc(S(=O)(=O)NC(=O)Nc2ncn[nH]2)cc1,·,·,·,·,·,1.4
O=C(CSc1nnc(-c2ccccc2O)o1)N1CCc2ccccc2C1,-2.6,239.2*[fluorescence artefact?],23.0,10.4,26.7,1.9
CC(C)(C)CC(C)(C)NC(=S)Nc1ccc2nc(-c3ccccn3)c(-c3ccccn3)nc2c1,-0.1,·,·,76.2*,·,·
Cc1nn(C)c(C)c1CN(C)C(=O)c1cc2n(n1)C(C(F)(F)F)CC(c1cccs1)N2 (stereo not given),0.5,101.5,7.2,6.1,9.4,54.4*[fluorescence artefact?]
CCN1C(=O)/C(=C2/C=Cc3ccccc3N2C)OC1=S,-1.6,95.7,65.8*[fluorescence artefact?],6.6,62.5*[fluorescence artefact?],7.8
CCc1cccc(CC)c1NC(=O)C1CC(=O)N(c2ccc3c(c2)OCCO3)C1 (stereo not given),-1.7,·,·,10.1,·,·
O=c1cc(-c2ccccc2)c2c([nH]1)CCCC2,1.3,98.2,-2.8,2.4,-6.5,5.7
N#C/C(=C\N1CCOCC1)c1ccccc1,-0.1,108.5,1.2,1.5,-20.1,0.7
Cc1nc(-c2ccc(O)c(O)c2)cs1,2.3,78.7,23.2,7.2,58.8*,17.6
COc1nc(C)ccc1-c1noc(-c2ccncc2)n1,0.7,105.1,0.6,2.8,-3.7,-18.9
O=C(O)c1ccc2c(c1)[C@@H]1C=CC[C@@H]1[C@H](c1ccccn1)N2,6.3,21.0,68.3*,-57.6,85.8*,31.7
COC(=O)c1ccc(COC(=O)c2ccc(S(=O)(=O)N3CCC(C)CC3)cc2)o1,1.3,730.0*,18.7,4.6,7.0,-5.6
COc1ccc2c(C)nc(Nc3nc(C)cc(C)n3)nc2c1,8.1,242.5*,16.7,10.7,26.2,15.9
COc1cc(NC(=O)c2cccs2)c(C(=O)OCC(=O)NCc2ccccc2)cc1OC,-0.7,269.5*,16.3,6.3,3.2,-3.7
CSc1nnc2c(n1)OC=Nc1ccccc1-2,1.6,105.4,-32.6,6.6,-12.9,12.9
CCCCOc1ccc(-c2nnn(CC(=O)c3c[nH]c4ccccc34)n2)cc1,3.9,90.5,5.1,16.9,27.3,-17.3
C[N+](C)(C)c1ncnc2c1ncn2[C@@H]1C[C@H](O)[C@@H](CO)O1,·,·,·,·,·,29.7
Cc1ccc(C)c(SCC(=O)NCc2ccco2)c1,0.5,84.8,-4.5,-1.6,-2.6,-6.4
Cc1ccccc1NC(=O)c1ccc(-n2cncn2)nc1,15.9,·,·,6.7,·,·
c1ccc(OCc2nn3c(-c4n[nH]c5c4CCC5)nnc3s2)cc1,·,47.2,66.7*[fluorescence artefact?],·,60.6*[fluorescence artefact?],-1.9
CCN(CC)c1ccc2cc(C(=O)Nc3ccccn3)c(=O)oc2c1,·,120.8,39.1,·,5.5,-23.0
O=c1[nH]c(=O)n(Cc2ccco2)c2c1C(C(F)(F)F)(C(F)(F)F)N=C(CCc1ccccc1)N2,8.1,81.2,59.5*[fluorescence artefact?],7.2,24.6,4.0
CC(C)CC(=O)Nc1ccc2oc(-c3ccncc3)nc2c1,-3.1,104.8,40.6,6.3,12.6,-1.3
COc1ccccc1OC1=NS(=O)(=O)c2ccccc21,3.8,15.8,77.8*[fluorescence artefact?],3.2,3.3,16.3
Cc1cc(Cl)ccc1Nc1sc(C(=O)c2cc3cc(Cl)ccc3o2)c(N)c1C#N,·,·,·,·,·,14.1
O=C(O)CNCCc1ccccc1,·,·,·,·,·,-14.1
Cc1ccc2oc(=O)c3cnn(CC(=O)N4CCN(c5ccccc5)CC4)c3c2c1,0.8,106.4,-5.3,8.0,-2.3,-2.0
